Source: PubChem BioAssay (several laboratories)
This is a sample that favours compounds with a hit; in the whole collection about 0.83% have one here.
CRFBP-R2 agonist: CRF-BP/CRF-R2 complex agonism; HEK293 CRF-R2/CRF-BP, calcium dye fluorescence (FLIPR); percent of saturating CRF peptide response; activation, % at 13.2 µM; hit rate 0.46% among 350,000; AID 588473;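 active means activation of at least 50%, plus an integration ratio under a set limit after plate pattern correction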;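 further: plate controls were neutral control wells without compound for no effect and CRF at EC100 for full effect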
TRPML3 agonist: activates the human TRPML3 channel; Q8TDD5; HEK293 TRPML3-YFP, Fluo-8 calcium fluorescence; 100% = the carbachol control signal; activation, % at 3 µM; hit rate 0.29% among 220,000; AID 1448;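 active means activation above its plate's cutoff, the mean activation of the plate's test wells plus 3 SD, cut at about 12% in these data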;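 further: 0% = DMSO only wells and 100% = carbachol wells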
Target sequence (Q8TDD5 whole entry, looked up): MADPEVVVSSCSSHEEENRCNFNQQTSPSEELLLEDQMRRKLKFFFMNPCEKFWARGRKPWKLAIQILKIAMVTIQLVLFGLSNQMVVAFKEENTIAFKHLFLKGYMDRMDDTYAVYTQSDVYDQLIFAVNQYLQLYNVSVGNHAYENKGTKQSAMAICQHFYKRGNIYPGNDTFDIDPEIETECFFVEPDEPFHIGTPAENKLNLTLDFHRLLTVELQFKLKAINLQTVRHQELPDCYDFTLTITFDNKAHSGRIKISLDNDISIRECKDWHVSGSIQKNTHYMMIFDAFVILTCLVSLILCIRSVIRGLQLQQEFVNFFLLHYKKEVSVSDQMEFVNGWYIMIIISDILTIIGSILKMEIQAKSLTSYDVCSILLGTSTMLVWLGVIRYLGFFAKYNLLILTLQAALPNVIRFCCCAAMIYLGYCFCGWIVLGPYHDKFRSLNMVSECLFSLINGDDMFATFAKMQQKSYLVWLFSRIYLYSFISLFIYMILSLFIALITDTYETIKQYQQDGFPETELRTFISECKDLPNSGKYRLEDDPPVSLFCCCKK
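Material: TRPML3-YFP stable HEK293 cells | Dosing: One concentration, 3 µM nominal, 0.3% DMSO | Timing: 125 s total fluorescence read per well | Technique: Fluo-8 calcium dye fluorescence, ex 470-495, em 515-575 nm | Measure: Percent activation from peak-to-basal fluorescence ratio, scaled between DMSO and carbachol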
zfTRPN1 agonist: zebrafish TRPN1 (NompC) channel agonism; HEK293 zebrafish TRPN1-YFP, Fluo-8 calcium fluorescence; 100% = response to 87 µM carbachol; activation, % at 3 µM; hit rate 0.18% among 220,000;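 active means activation above its plate's cutoff, the mean activation of test wells on that plate plus 3 SD, cut at about 19% in these data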;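 further: 0% = DMSO alone and 100% = 87 µM carbachol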
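Assay system: Zebrafish TRPN1-YFP in HEK293 cells | Incubation: Dye loading 1 h at 37 °C, then 30 min room temperature | Measured by: Kinetic Fluo-8 fluorescence, ex 470-495, em 515-575 nm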
OXTR ag: activates the human oxytocin receptor. hit rate 0.32% among 320,000. CHO-OTR cells, Fluo-8 calcium fluorescence; normalized: DMSO 0%, oxytocin 100%. activation, % at 3 µM;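 active means activation above the mean of all tested compounds plus 3 SD, cutoff set per screening run, cut at about 20% in these data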;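 further: peak over basal fluorescence ratio from a 100 s FLIPR kinetic read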
OXTR potentiator: potentiates the human oxytocin receptor response; CHO-OTR cells, Fluo-8 calcium fluorescence, potentiator mode; 0% = oxytocin EC15, 100% = EC100; activation, % at 3 µM; hit rate 0.061% among 320,000; AID 2445;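 active means activation above that plate's cutoff, the mean activation of tested compounds plus 3 SD, cut at about 6.6% in these data, passing the limit was not always enough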;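 further: 100% uses oxytocin at 75 nM as the full agonist control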
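Material: human OTR in CHO cells. Compound: 3.0 µM, one dose. Timing: compound 6 min at room temperature before oxytocin, 100 s read. Evaluation: % activation of max/min ratio relative to oxytocin controls. Replication: single well per compound, singlicate. Signal: Fluo-8 calcium dye fluorescence.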
V1R ag counter: V1a receptor agonism, counter-screen for OXTR agonists. P37288. CHO-V1R cells, Fluo-8 calcium fluorescence, agonist mode; 0% DMSO, 100% 3 nM vasopressin. activation, % at 3 µM. hit rate 0.25% among 320,000. AID 2797;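 active means activation above the mean activation of all tested compounds plus 3 SD, per screening run, cut at about 20% in these data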;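 further: signal is peak over basal fluorescence ratio across a 100 second FLIPR read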
Starred values were filed as active, the others as inactive; · = no result given; + = active, no number.

SMILES	CRFBP-R2 agonist	TRPML3 agonist	zfTRPN1 agonist	OXTR ag	OXTR potentiator	V1R ag counter
CC1(C)CC(=O)C(C=Nc2ccc(C(=O)c3ccccc3)cc2N=CC2=C(O)CC(C)(C)CC2=O)=C(O)C1	105*	3	4	4	-8	6
CCCC1=NN2C(=N)/C(=C\c3cc(C)n(Cc4ccccc4)c3C)C(=O)N=C2S1	14	0	3	48*	-18	43*
COc1ccc(NC(=O)N(C)C[C@H]2Oc3ccc(NC(=O)Cc4ccccc4)cc3CC(=O)N([C@H](C)CO)C[C@H]2C)cc1	5	·	·	0	-6	2
CN(C)c1ccc(/C=C/c2ccc3ccccc3n2)cc1	90*	9	10	11	-17	16
O=C(COC(=O)CC1Sc2ccccc2NC1=O)NCc1ccccc1 (configuration not stated)	-1	·	·	-1	-3	1
Cc1ccc(Cn2nnc(C(=O)Nc3cccc(C)c3C)c2N)cc1	105*	17*	36*	38*	-10	38*
Cc1cccc(NC(=O)COC(=O)C2COc3ccccc3O2)c1C (configuration not stated)	-5	·	·	0	-3	1
Clc1ccccc1OCc1nnc(-c2ccccc2Br)o1	1	-1	0	-2	-3	0
CCCCOc1ccc(C(=O)OCC(=O)Nc2cc(C)on2)cc1	7	88*	94*	2	-25	0
COc1ccc(OC)c(-c2c3cc(O)c(=O)cc-3oc3cc(O)c(O)cc23)c1	145*	3	7	715*	-12	486*
COc1ccc(OC)c(S(=O)(=O)CC(O)COc2ccccc2Cl)c1 (configuration not stated)	-2	·	·	2	-9	2
OCC1(Cc2cccc(Cl)c2)CCCN(Cc2ccc(F)c(F)c2)C1 (configuration not stated)	1	·	·	-1	4	1
Cc1ccccc1C(=O)Nc1cccc(NC(=S)NC(=O)c2cccs2)c1	7	0	2	-1	-8	2
Cc1ccc2oc(=O)c(/C=C(\O)CC(C)C)nc2c1	1	1	2	0	-7	1
C#CCOCCOCCOCCNc1nc(N2CCN(C(=O)CCCCCCCCCCNC(=O)[C@H](CCCCN)n3cc(C[C@@H](C)CC)nn3)CC2)nc(N2CCN(C(=O)CCCCCCCCCCNC(=O)[C@H](CCCN=C(N)N)n3cc(C[C@@H](C)CC)nn3)CC2)n1	4	·	·	1	5	2
CC(C)CSC1=NSC2=NC(=O)/C(=C\c3cccs3)C(=N)N12	70*	2	1	1	-2	2
CCCCCN(C(=O)CCC(=O)OC(C)C(=O)Nc1ccccc1C)c1c(N)n(CCCC)c(=O)[nH]c1=O (configuration not stated)	9	·	·	·	·	·
COC(=O)c1cc2c(C)c(C)c3ccccn3c-2c1C(=O)OC	7	1	0	-2	-19	1
Cn1c(=O)c(N)c2c3c(c(Br)ccc31)C(=O)c1ccccc1-2	89*	2	3	25*	-19	28*
CCN(CC)c1ccc(/C=C2\CCC(/C=N/NC(=O)c3ccc(=O)n(C)c3)=C2N2CCOCC2)cc1	96*	2	5	13	-13	16
N#CC(C#N)=C1C=C2C=C(N3CCCCC3)CCC2CC1 (configuration not stated)	187*	380*	+	921*	-12	617*
CC12CCC3c4ccccc4CCC3(CO1)C2 (configuration not stated)	-3	·	·	·	·	·
Cc1ccc(C(=O)N/C(=C/c2ccc(-c3ccc([N+](=O)[O-])cc3)o2)C(=O)NCCCN(C)C)cc1	52*	·	·	4	-4	4
CN(C)c1ccc(/C=N/N(CCO)C2=NS(=O)(=O)c3ccccc32)cc1	140*	·	·	0	-16	2
CN(C)c1ccc(/C=C2/C[N+](C)(C)C/C(=C/c3ccc(N(C)C)cc3)C2=O)cc1	41	·	·	·	·	·
